# Shown are actives, neighbours in structure and some others; about 2% of the full set was active somewhere.
# LMPTP block: blocks human LMPTP phosphatase. P24666. recombinant LMPTP-A, OMFP fluorogenic substrate, fluorescence intensity. inhibition, % at 20 µM. 360,000 tested, 0.22% active. AID 651560;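 active = compounds that cut the enzyme signal by at least half of the control window in the single-dose screen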;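 note: plate controls were DMSO wells with enzyme plus substrate for no effect and substrate without enzyme for full effect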
#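 Assay system: LMPTP-A enzyme. Input: 0.625 nM LMPTP-A final. Probe or stimulus: 400 µM OMFP. Compound dosing: single 20 µM dose. Schedule: 50 min dark incubation at room temperature. Detection: fluorescence intensity of OMFP turnover product. Read-out: percent inhibition versus substrate-only and uninhibited controls. Benchmarks: no-enzyme low control, uninhibited high control.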
# Rpn11 block: blocks the human proteasome subunit Rpn11; O00487; human 26S proteasome, Ub4-pepOG fluorescence polarization; 20S core pre-blocked with epoxomicin; inhibition, % at 20 µM; 360,000 tested, 0.59% active; AID 588493;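 active = inhibition at 20 µM, scaled to each plate's controls, above about 33%, limit read from the data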
# Scp-1 inhibitor: blocks human Scp-1 phosphatase activity; Q9GZU7; inhibition, % at 20 µM; Recombinant Scp1, phosphopeptide, malachite green phosphate absorbance; 340,000 tested, 0.88% active; AID 493091;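 active = inhibition above about 50% at 20 µM, limit read from the data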;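 note: plate controls were DMSO wells with enzyme for no effect and wells lacking enzyme for full effect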
#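 Incubation: 45 min enzyme reaction at room temperature / System: truncated SCP-1 phosphatase (76-261aa) / Reagent: Phospho 17-mer peptide substrate / Buffer or medium: Acidic Tris acetate buffer with magnesium and detergent / Signal: absorbance at 630 nm / Doses: one concentration, 20 µM, with 1.0% DMSO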
# STEP block: STEP (human) phosphatase inhibition; inhibition, % at 20 µM; 360,000 tested, 0.25% active; recombinant STEP, OMFP fluorogenic substrate, fluorescence; P54829;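 active = inhibition at 20 µM, scaled per plate between control wells, above about 37%, limit read from the data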;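 note: 0% = DMSO with enzyme and substrate and 100% = substrate only without enzyme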
#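 Material: STEP (striatal-enriched tyrosine phosphatase) enzyme, cell-free | Medium: 50 mM Bis-Tris pH 6.0 with 2.5 mM DTT and 0.005% Tween 20 | Read-out: Percent inhibition scaled to no-enzyme and uninhibited-enzyme controls, plate-pattern corrected | Signal: Fluorescence read at 480 nm ex / 540 nm em | Times: 20 min reaction, room temperature, in the dark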
# DNMT1 block: blocks human DNA methyltransferase DNMT1 | inhibition (reported as % activation of signal), % at 10 µM | P26358 | DNMT1 molecular beacon, Hinp1I cleavage, fluorescence | 360,000 tested, 0.83% active; in the data active = inhibition above about 50%
# Target sequence (P26358 504-1616 limits assumed): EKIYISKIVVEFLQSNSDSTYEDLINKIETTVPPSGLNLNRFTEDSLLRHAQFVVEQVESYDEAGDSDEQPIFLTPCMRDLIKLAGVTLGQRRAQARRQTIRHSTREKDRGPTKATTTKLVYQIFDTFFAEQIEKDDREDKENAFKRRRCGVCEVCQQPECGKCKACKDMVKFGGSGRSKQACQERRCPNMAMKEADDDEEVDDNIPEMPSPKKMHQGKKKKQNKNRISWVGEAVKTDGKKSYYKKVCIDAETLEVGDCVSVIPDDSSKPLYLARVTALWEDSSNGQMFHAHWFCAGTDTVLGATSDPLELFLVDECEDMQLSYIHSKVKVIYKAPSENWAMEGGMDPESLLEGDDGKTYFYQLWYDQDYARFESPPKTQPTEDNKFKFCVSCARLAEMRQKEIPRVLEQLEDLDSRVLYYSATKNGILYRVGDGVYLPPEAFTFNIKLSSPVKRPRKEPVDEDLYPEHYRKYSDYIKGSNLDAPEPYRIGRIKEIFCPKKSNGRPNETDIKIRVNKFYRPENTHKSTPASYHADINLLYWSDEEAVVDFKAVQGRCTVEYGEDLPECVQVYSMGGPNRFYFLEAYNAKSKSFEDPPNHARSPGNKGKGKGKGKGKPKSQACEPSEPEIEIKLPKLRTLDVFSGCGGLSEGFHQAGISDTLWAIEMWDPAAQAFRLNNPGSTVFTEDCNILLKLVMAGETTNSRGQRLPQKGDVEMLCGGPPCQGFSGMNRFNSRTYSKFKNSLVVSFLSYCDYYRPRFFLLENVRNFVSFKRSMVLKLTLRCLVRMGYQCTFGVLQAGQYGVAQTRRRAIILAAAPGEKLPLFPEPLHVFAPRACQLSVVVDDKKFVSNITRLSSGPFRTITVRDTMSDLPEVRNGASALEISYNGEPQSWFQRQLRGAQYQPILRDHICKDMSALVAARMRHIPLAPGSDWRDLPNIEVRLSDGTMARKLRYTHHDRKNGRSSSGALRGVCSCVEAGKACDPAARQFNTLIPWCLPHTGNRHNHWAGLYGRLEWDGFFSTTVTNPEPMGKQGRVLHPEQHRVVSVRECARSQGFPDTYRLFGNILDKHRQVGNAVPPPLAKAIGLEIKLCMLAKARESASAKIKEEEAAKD
# DNMT1 inh conf: confirmation of human DNMT1 inhibitors. inhibition, % at 10 µM. AID 602385. shares compounds with DNMT1 block. DNMT1 molecular beacon HinP1I cleavage, fluorescence. 2,300 tested, 8% active;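 active = average inhibition of at least 30% in the single-concentration confirmation test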
# Beacon interf: counter-screen for DNMT1 inhibitors: spectral interference. shares compounds with DNMT1 block. DNMT1 molecular beacon spectral interference counterscreen, fluorescence 485/520. activation (fluorescence interference), % at 10 µM. 2,300 tested, 1% active;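 active = activation of at least 30% at 10 µM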;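 note: DNMT1 catalytic domain with a HinP1I cleavage step and a FAM/dabcyl DNA beacon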
# Active calls of the source: *; nt = not tested or not shown.
SMILES,LMPTP block,Rpn11 block,Scp-1 inhibitor,STEP block,DNMT1 block,DNMT1 inh conf,Beacon interf
c1ccc(OCCCCn2cnc3ccccc32)cc1,0,4,1,3,74*,2,5
COc1ccc2[nH]c(C)c(CCN3C(=O)C4C5C=CC(C5)C4C3=O)c2c1 (stereo unspecified),0,10,-16,-2,82*,0,1
Cc1cccc(C(=O)Nc2nnc(SCC(=O)Nc3ccc4c(c3)oc3ccccc34)s2)c1,-6,-5,36,-1,9,nt,nt
CCc1nn(CC(=O)NC(C)CCc2ccccc2)c(=O)c2cc3cc(F)ccc3n12 (stereo unspecified),1,-3,-2,3,53*,2,1
Cc1ccc(-c2nc(N=Nc3ccc(O)cc3)n[nH]2)cc1,1,13,-2,-2,2,nt,nt
CC(=O)NC(c1ccccc1)c1nc(-c2cccnc2)cs1 (stereo unspecified),0,-1,nt,1,5,nt,nt
COCCNC(=O)C1(C)CCCN(CCSc2ccccc2)C1 (stereo unspecified),-3,3,nt,0,5,nt,nt
CCN(C(=O)C(C)N1C(=O)/C(=C/c2ccco2)SC1=S)C1CCS(=O)(=O)C1 (stereo unspecified),4,10,36,15,63*,0,1
COc1cc(/C=C(/C#N)c2nc3ccccc3[nH]2)ccc1OCc1ccc(C(=O)O)o1,1,5,28,4,9,nt,nt
N#Cc1c(NC(=O)CSc2ncnc3sccc23)oc(-c2ccco2)c1-c1ccco1,12,33,-1,2,92*,5,2
Fc1ccc(C2=NN(c3ccccc3)C(c3ccco3)C2)cc1 (stereo unspecified),3,4,-10,0,-7,nt,nt
Cc1cc2nc3c(=O)n(C4CCCCC4)c(=O)[nH]c3nc2cc1N,-5,-155,-9,-106,58*,64*,34*
Cc1cc(SCC(=O)NC(=O)NCc2ccco2)nc2c(C)cccc12,-2,-7,41,3,53*,0,0
CC1=NN(c2ccc(C)c(C)c2)C(=O)/C1=C\C=C\c1ccc([N+](=O)[O-])o1,6,-2,65*,3,91*,14,-3
O=C(Cc1ccc(Cl)cc1)Nc1ccc(NC(=O)c2ccccc2)cc1,16,2,3,1,56*,3,6
CCCCNC(=O)C(=O)NCC1CCCN1S(=O)(=O)c1cccs1 (stereo unspecified),0,-4,-3,0,-1,nt,nt
COc1ccc(NC(=O)NC2(C(=O)N3CCOCC3)CCCCC2)cc1,0,-1,-9,-1,54*,1,-3
COc1ccc(-c2cc(=O)oc3c(C)c(OC(=O)c4cccs4)ccc23)cc1,2,-5,1,1,60*,3,-9
CN(CC(=O)Nc1cccc(F)c1)C(=O)C1(c2ccccc2)CC1,-6,2,-5,0,1,nt,nt
Cc1nc(C)c(C(=O)Nc2ncc([N+](=O)[O-])s2)o1,3,3,12,0,69*,8,-2
COc1ccccc1OCC(=O)Nc1cc(NC(=O)COc2ccccc2OC)cc(C(=O)O)c1,0,6,-10,1,-6,nt,nt
O=C(CSc1nc2c(sc3ccccc32)c(=O)n1CCc1ccccc1)NCc1ccco1,-1,5,5,2,65*,3,-4
O=C(COc1ccccc1[N+](=O)[O-])Nc1ccc(NC(=O)c2cc3ccccc3o2)cc1,20,7,29,13,59*,2,-4
O=C1c2cc(CO)cc(O)c2C(=O)c2c(O[C@@H]3OC(CO)[C@@H](O)[C@@H](O)[C@@H]3O)cccc21 (stereo partly specified),3,1,10,1,3,nt,nt
COC(=O)CSc1nc(C)c(C)c(C)c1C(N)=O,0,-8,-7,1,2,nt,nt
SMILES,LMPTP block,Rpn11 block,Scp-1 inhibitor,STEP block,DNMT1 block,DNMT1 inh conf,Beacon interf
CCOC(=O)CCCN(c1[nH]c(C)c(C)c1C#N)S(=O)(=O)c1ccc(C)cc1,-1,8,nt,-2,-3,nt,nt
CCOc1cccc(=O)c2c(C)n(CC(=O)c3ccccc3)c(C)c12,9,19,2,2,37,nt,nt
CCNC(=O)C1CCCN(C(=O)c2ccccc2OC(F)(F)F)CC1 (stereo unspecified),0,2,nt,2,5,nt,nt
CN(C)c1ccc(CNc2ccccn2)cc1,-1,-5,-5,-1,2,nt,nt
CC(=O)Nc1cccc(-c2csc(C(O)c3ccc(F)c(F)c3)n2)c1 (stereo unspecified),-1,-3,nt,-3,1,nt,nt
CC(Nc1nc(-c2ccccc2O)nc2ccccc12)c1ccccc1 (stereo unspecified),6,8,10,1,-9,nt,nt
Cc1noc(C)c1S(=O)(=O)N(C)C[C@H]1OCc2cnnn2CCCC(=O)N([C@H](C)CO)C[C@H]1C,2,-2,nt,1,8,nt,nt
CCOC(=O)c1c(C)[nH]c(C(=O)OC(C)C(=O)Nc2ccccc2OC)c1C (stereo unspecified),2,-1,-5,0,2,nt,nt
Cc1cn(C2CCCCO2)c(=O)nc1NO (stereo unspecified),0,2,4,-4,-2,nt,nt
CCN1C(=O)[C@H]2[C@@H](c3ccc(-c4cccc(Cl)c4)c(OC)c3)N[C@@](Cc3ccccc3)(C(=O)OC)[C@H]2C1=O,4,0,-6,1,112*,0,6
COc1ccc(NC(=O)COC(=O)c2c3c(nc4ccccc24)CCCC3)cc1,1,9,2,-1,55*,2,4
CCOCc1nnc(NC(=O)c2ccco2)s1,-3,-5,-6,1,2,nt,nt
COCCNCCCCSc1ccc(Cl)cc1,-2,-2,1,-1,75*,0,0
CCOc1ccc(S(=O)(=O)N2CCC(C(=O)OC(C)C(=O)N(C)C3CCCCC3)CC2)cc1 (stereo unspecified),-9,5,1,-3,-1,nt,nt

# Source: PubChem
